ChEMBL document CHEMBL3808334, “Synthesis and in vitro evaluation of novel triazine analogues as anticancer agents and their interaction studies with bovine serum albumin” (Eur J Med Chem, 2016)

Experiments:
Type in all cases: functional
HT-29 [1] = experiment: Growth inhibition of human HT-29 cells assessed as cell growth at 10^-6 M incubated for 48 hrs by sulforhodamine B assay; settings: HT-29, 48 h, read-out: Activity
MDA-MB-435 [2] = experiment: Growth inhibition of human MDA-MB-435 cells assessed as cell growth at 10^-8 M incubated for 48 hrs by sulforhodamine B assay; settings: MDA-MB-435, 48 h, read-out: Activity
[3] = Growth inhibition of human SNB19 cells assessed as cell growth at 10^-4 M incubated for 48 hrs by sulforhodamine B assay; settings: SNB-19, 48 h, read-out: Activity
[4] = Growth inhibition of human MOLT4 cells assessed as cell growth at 10^-7 M incubated for 48 hrs by sulforhodamine B assay; settings: MOLT-4, 48 h, read-out: Activity
Procedure, shortened: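 Cells plated at 5,000–40,000/well according to doubling time and preincubated 24 h at 37 °C, 5% CO₂, with time-zero plates TCA-fixed. Drugs were kept as DMSO concentrates at 400× the top concentration and diluted in medium with 50 µg/ml gentamicin. Five 10-fold or ½-log dilutions were run for 48 h, followed by SRB staining and A515. Percent growth = (Ti−Tz)/(C−Tz)×100, or (Ti−Tz)/Tz×100 when Ti<Tz.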

HT-29 [5] = experiment: Growth inhibition of human HT-29 cells assessed as cell growth at 10^-5 M incubated for 48 hrs by sulforhodamine B assay; settings: HT-29, 48 h, read-out: Activity
[6] = Growth inhibition of human SW620 cells assessed as cell growth at 10^-6 M incubated for 48 hrs by sulforhodamine B assay; settings: SW-620, 48 h, read-out: Activity
[7] = Growth inhibition of human HOP92 cells assessed as cell growth at 10^-4 M incubated for 48 hrs by sulforhodamine B assay; settings: HOP-92, 48 h, read-out: Activity
786-0 = experiment: Growth inhibition of human 786-0 cells assessed as cell growth at 10^-7 M incubated for 48 hrs by sulforhodamine B assay; settings: 786-0, 48 h, read-out: Activity
Procedure, shortened: (§1)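 Five-dose assay: five concentrations from 10-fold or ½-log serial dilutions. Cells are plated at 5,000–40,000 per well according to doubling time, grown 24 h, then exposed 48 h at 37 °C, 5% CO₂. Fixed with cold 50% TCA (final addition) for 60 min at 4 °C and stained with 0.4% SRB in 1% acetic acid. Bound dye is solubilized in 10 mM Tris base and read at 515 nm. GI₅₀ is where [(Ti−Tz)/(C−Tz)]×100 = 50, with a time-zero plate as Tz.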

CCRF-CEM [8] = experiment: Growth inhibition of human CCRF-CEM cells assessed as cell growth at 10 uM incubated for 48 hrs by sulforhodamine B assay; settings: read-out: Activity
Procedure, shortened: (§2)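 One-dose screen at 10 µM final. Cells are plated at 5,000–40,000 per well according to doubling time and preincubated 24 h at 37 °C, 5% CO₂. Compound (DMSO stock diluted in medium with 50 µg/ml gentamicin) is then added for 48 h. Growth percent is read by sulforhodamine B staining, absorbance at 515 nm.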

[9] = Growth inhibition of human OVCAR8 cells assessed as cell growth at 10^-8 M incubated for 48 hrs by sulforhodamine B assay; settings: OVCAR-8, 48 h, read-out: Activity
KM12 = experiment: Growth inhibition of human KM12 cells assessed as cell growth at 10^-8 M incubated for 48 hrs by sulforhodamine B assay; settings: KM12, 48 h, read-out: Activity
A549 [10] = experiment: Growth inhibition of human A549/ATCC cells assessed as cell growth at 10^-8 M incubated for 48 hrs by sulforhodamine B assay; settings: A549, 48 h, read-out: Activity; procedure, shortened: as §1
[11] = Growth inhibition of human RPMI8226 cells assessed as cell growth at 10^-8 M incubated for 48 hrs by sulforhodamine B assay; settings: RPMI-8226, 48 h, read-out: Activity
T47D [12] = experiment: Growth inhibition of human T47D cells assessed as cell growth at 10 uM incubated for 48 hrs by sulforhodamine B assay; settings: read-out: Activity
CCRF-CEM [13] = experiment: Growth inhibition of human CCRF-CEM cells assessed as cell growth at 10^-5 M incubated for 48 hrs by sulforhodamine B assay; settings: read-out: Activity
Procedure, shortened: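 Leukemia line in the five-dose format: five concentrations from 10-fold or ½-log serial dilutions. Plated at 5,000–40,000 cells per well, preincubated 24 h, then compound added for 48 h at 37 °C, 5% CO₂. Sulforhodamine B absorbance read at 515 nm. Growth is computed against time-zero (Tz) and control (C) readings; GI₅₀ is where [(Ti−Tz)/(C−Tz)]×100 = 50.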

[14] = Growth inhibition of human UO31 cells assessed as cell growth at 10^-8 M incubated for 48 hrs by sulforhodamine B assay; settings: UO-31, 48 h, read-out: Activity
[15] = Growth inhibition of human OVCAR4 cells assessed as cell growth at 10^-4 M incubated for 48 hrs by sulforhodamine B assay; settings: OVCAR-4, 48 h, read-out: Activity
[16] = Growth inhibition of human SNB75 cells assessed as cell growth at 10^-7 M incubated for 48 hrs by sulforhodamine B assay; settings: SNB-75, 48 h, read-out: Activity
[17] = Growth inhibition of human SF295 cells assessed as cell growth at 10^-5 M incubated for 48 hrs by sulforhodamine B assay; settings: SF-295, 48 h, read-out: Activity
U-251 = experiment: Growth inhibition of human U251 cells assessed as cell growth at 10^-8 M incubated for 48 hrs by sulforhodamine B assay; settings: U-251, 48 h, read-out: Activity
MDA-MB-435 [18] = experiment: Growth inhibition of human MDA-MB-435 cells assessed as cell growth at 10^-7 M incubated for 48 hrs by sulforhodamine B assay; settings: MDA-MB-435, 48 h, read-out: Activity
A549 [19] = experiment: Growth inhibition of human A549/ATCC cells assessed as cell growth at 10 uM incubated for 48 hrs by sulforhodamine B assay; settings: A549, 48 h, read-out: Activity; procedure, shortened: as §2
A498 = experiment: Growth inhibition of human A498 cells assessed as cell growth at 10^-6 M incubated for 48 hrs by sulforhodamine B assay; settings: A498, 48 h, read-out: Activity; procedure, shortened: as §1
NCI-H522 = experiment: Growth inhibition of human NCI-H522 cells assessed as cell growth at 10 uM incubated for 48 hrs by sulforhodamine B assay; settings: NCI-H522, 48 h, read-out: Activity
EKVX = experiment: Growth inhibition of human EKVX cells assessed as cell growth at 10^-8 M incubated for 48 hrs by sulforhodamine B assay; settings: read-out: Activity
Procedure, shortened: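 Cells seeded at 5,000–40,000/well according to doubling time and preincubated 24 h at 37 °C, 5% CO2. Time-zero plates were TCA-fixed. DMSO concentrate was diluted in medium with 50 µg/ml gentamicin to give five concentrations (10-fold or ½ log steps), then exposed 48 h. Cells were TCA-fixed, stained with 0.4% SRB and read at 515 nm. Percent growth was taken against time-zero and control; GI50, TGI and LC50 derived.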

T47D [20] = experiment: Growth inhibition of human T47D cells assessed as cell growth at 10^-7 M incubated for 48 hrs by sulforhodamine B assay; settings: read-out: Activity

Compound: c1ccc(-c2nc(Nc3ccc(-c4nc5ccccc5[nH]4)cc3)nc(N3CCOCC3)n2)cc1
- growth at 1 µM (HT-29 [1]): 36%
- growth at 0.01 µM (MDA-MB-435 [2]): 98%
- growth at 100 µM [3]: -48%
- growth at 0.1 µM [4]: 79%
- growth at 10 µM (HT-29 [5]): -70%
- growth at 1 µM [6]: 39%
- growth at 100 µM [7]: -85%
- growth at 0.1 µM (786-0): 78%
- growth at 10 µM (CCRF-CEM [8]): -15.7%
- growth at 0.01 µM [9]: 101%
- growth at 0.01 µM (KM12): 98%
- growth at 0.01 µM (A549 [10]): 103%
- growth at 0.01 µM [11]: 100%
- growth at 10 µM (T47D [12]): -62.3%
- growth at 10 µM (CCRF-CEM [13]): -33%
- growth at 0.01 µM [14]: 82%
- growth at 100 µM [15]: -98%
- growth at 0.1 µM [16]: 96%
- growth at 10 µM [17]: -76%
- growth at 0.01 µM (U-251): 105%
- growth at 0.1 µM (MDA-MB-435 [18]): 101%
- growth at 10 µM (A549 [19]): -68.5%
- growth at 1 µM (A498): 55%
- growth at 10 µM (NCI-H522): -68.2%
- growth at 0.01 µM (EKVX): 92%
- growth at 0.1 µM (T47D [20]): 109%

Compound: Fc1ccc(-c2nc(Nc3ccc(-c4nc5ccccc5[nH]4)cc3)nc(N3CCOCC3)n2)cc1
- growth at 1 µM (HT-29 [1]): 96%
- growth at 0.01 µM (MDA-MB-435 [2]): 99%
- growth at 100 µM [3]: 4%
- growth at 0.1 µM [4]: 96%
- growth at 10 µM (HT-29 [5]): -35%
- growth at 1 µM [6]: 100%
- growth at 100 µM [7]: -58%
- growth at 0.1 µM (786-0): 97%
- growth at 10 µM (CCRF-CEM [8]): -1.84%
- growth at 0.01 µM [9]: 101%
- growth at 0.01 µM (KM12): 95%
- growth at 0.01 µM (A549 [10]): 95%
- growth at 0.01 µM [11]: 100%
- growth at 10 µM (T47D [12]): 16.1%
- growth at 10 µM (CCRF-CEM [13]): 7%
- growth at 0.01 µM [14]: 88%
- growth at 100 µM [15]: -23%
- growth at 0.1 µM [16]: 89%
- growth at 10 µM [17]: -35%
- growth at 0.01 µM (U-251): 101%
- growth at 0.1 µM (MDA-MB-435 [18]): 102%
- growth at 10 µM (A549 [19]): 11.2%
- growth at 1 µM (A498): 74%
- growth at 10 µM (NCI-H522): 11.9%
- growth at 0.01 µM (EKVX): 93%
- growth at 0.1 µM (T47D [20]): 93%

Compound: Clc1ccc(-c2nc(Nc3ccc(-c4nc5ccccc5[nH]4)cc3)nc(N3CCOCC3)n2)cc1
- growth at 1 µM (HT-29 [1]): -39%
- growth at 0.01 µM (MDA-MB-435 [2]): 100%
- growth at 100 µM [3]: 1%
- growth at 0.1 µM [4]: 90%
- growth at 10 µM (HT-29 [5]): -74%
- growth at 1 µM [6]: -72%
- growth at 100 µM [7]: -67%
- growth at 0.1 µM (786-0): 92%
- growth at 10 µM (CCRF-CEM [8]): -91.5%
- growth at 0.01 µM [9]: 104%
- growth at 0.01 µM (KM12): 98%
- growth at 0.01 µM (A549 [10]): 96%
- growth at 0.01 µM [11]: 100%
- growth at 10 µM (T47D [12]): -64.8%
- growth at 10 µM (CCRF-CEM [13]): -63%
- growth at 0.01 µM [14]: 79%
- growth at 100 µM [15]: -51%
- growth at 0.1 µM [16]: 79%
- growth at 10 µM [17]: -85%
- growth at 0.01 µM (U-251): 99%
- growth at 0.1 µM (MDA-MB-435 [18]): 98%
- growth at 10 µM (A549 [19]): -75.2%
- growth at 1 µM (A498): 89%
- growth at 10 µM (NCI-H522): -73.9%
- growth at 0.01 µM (EKVX): 90%
- growth at 0.1 µM (T47D [20]): 92%

Compound: c1ccc2[nH]c(-c3ccc(Nc4nc(N5CCCCC5)nc(N5CCOCC5)n4)cc3)nc2c1
- growth at 1 µM (HT-29 [1]): 104%
- growth at 0.01 µM (MDA-MB-435 [2]): 96%
- growth at 100 µM [3]: -1%
- growth at 0.1 µM [4]: 100%
- growth at 10 µM (HT-29 [5]): -36%
- growth at 1 µM [6]: 96%
- growth at 100 µM [7]: -71%
- growth at 0.1 µM (786-0): 97%
- growth at 10 µM (CCRF-CEM [8]): 8.74%
- growth at 0.01 µM [9]: 96%
- growth at 0.01 µM (KM12): 101%
- growth at 0.01 µM (A549 [10]): 94%
- growth at 0.01 µM [11]: 97%
- growth at 10 µM (T47D [12]): 23.4%
- growth at 10 µM (CCRF-CEM [13]): 3%
- growth at 0.01 µM [14]: 85%
- growth at 100 µM [15]: -32%
- growth at 0.1 µM [16]: 74%
- growth at 10 µM [17]: -43%
- growth at 0.01 µM (U-251): 99%
- growth at 0.1 µM (MDA-MB-435 [18]): 95%
- growth at 10 µM (A549 [19]): 13.9%
- growth at 1 µM (A498): 83%
- growth at 10 µM (NCI-H522): 9.25%
- growth at 0.01 µM (EKVX): 93%
- growth at 0.1 µM (T47D [20]): 94%
